The half-life is the time in which the quantity being followed falls by half. A low value points to rapid decline.

Active and inactive are the calls of the source. No cut-off for these calls is given here.

Data set [1] can be described thus: Half-life for hydrolysis was determined from kinetic constant. Type of data set: ADME. The gist of the method: (§1)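 Spontaneous hydrolysis in 0.1 M HEPES, 0.5 M NaCl, pH 7.5, 10% v/v DMSO final, 25 °C. Inhibitor added from 2.9–5.0 mM DMSO stock. Ring opening followed as absorbance decrease at 385 nm (ε385 = 3300 M⁻¹ cm⁻¹). Half-life from the first-order rate. Two determinations, standard errors ±15% or less.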

In data set [2] the target is T1, Cathepsin G (Homo sapiens) (UniProt P08311).
T1 sequence (whole entry): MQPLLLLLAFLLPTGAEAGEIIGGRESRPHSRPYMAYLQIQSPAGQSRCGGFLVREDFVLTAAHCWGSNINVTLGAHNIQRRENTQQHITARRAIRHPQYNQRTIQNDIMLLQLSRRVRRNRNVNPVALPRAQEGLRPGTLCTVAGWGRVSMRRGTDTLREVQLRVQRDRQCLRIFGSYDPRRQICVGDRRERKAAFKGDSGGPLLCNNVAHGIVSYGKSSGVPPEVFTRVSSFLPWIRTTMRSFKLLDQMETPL
In words: The second order inactivation rate constant was expressed as inhibition of cathepsin G (Cat G).Inhibitor concentrations were 35-710 uM. The gist of the method:
(§2)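 Kitz–Wilson incubation method. Enzyme was preincubated with inhibitor (added in DMSO) in 0.1 M HEPES, 0.5 M NaCl, pH 7.5, at 25 °C. Aliquots were taken over time and diluted into pNA substrate: HLE MeO-Suc-Ala-Ala-Pro-Val-pNA (0.2–0.5 mM), PPE Suc-Ala-Ala-Ala-pNA, ChT and Cat G Suc-Val-Pro-Phe-pNA (0.4–0.5 mM). Release was read at 410 nm. kobs/[I] from ln(v0/vt) vs time. Mean of two determinations. Fast rates measured with equimolar inhibitor and enzyme.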

Data set [3] deals with T2, Neutrophil elastase (Homo sapiens) (UniProt P08246).
T2 sequence (whole entry): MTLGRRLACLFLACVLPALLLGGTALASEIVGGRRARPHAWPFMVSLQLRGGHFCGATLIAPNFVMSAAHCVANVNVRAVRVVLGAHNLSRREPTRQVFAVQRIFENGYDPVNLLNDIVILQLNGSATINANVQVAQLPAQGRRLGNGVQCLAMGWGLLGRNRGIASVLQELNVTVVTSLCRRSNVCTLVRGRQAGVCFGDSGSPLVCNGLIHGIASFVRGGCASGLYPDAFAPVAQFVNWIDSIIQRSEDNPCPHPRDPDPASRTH
The experiment in a line: Second order inactivation rate constant for inhibition of human leukocyte elastase. The gist of the method:
as §2

Data set [4] has as its target T2, Neutrophil elastase (Homo sapiens). In words: The second order inactivation rate constant expressed as inhibition of human leukocyte elastase (HLE). Inhibitor concentrations were 0.07-710 uM. The gist of the method: as §2
For data set [5] the target is unchanged. In words: Inhibition of human leukocyte elastase. The gist of the method: as §2
In data set [6] the target is T3, Chymotrypsin-like elastase family member 2A (Sus scrofa) (UniProt P08419).
T3 sequence (whole entry): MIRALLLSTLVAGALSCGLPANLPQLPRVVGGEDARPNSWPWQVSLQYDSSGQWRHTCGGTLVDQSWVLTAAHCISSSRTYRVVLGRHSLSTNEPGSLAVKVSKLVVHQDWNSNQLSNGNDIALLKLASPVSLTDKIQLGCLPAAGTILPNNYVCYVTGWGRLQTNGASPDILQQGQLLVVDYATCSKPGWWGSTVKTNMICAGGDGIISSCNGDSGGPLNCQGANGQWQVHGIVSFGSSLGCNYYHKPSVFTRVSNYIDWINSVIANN
In words: The second order inactivation rate constant expressed as inhibition of porcine pancreatic elastase (PPE).Inhibitor concentrations were 0.04-2.0 mM.

In data set [7] the target is Chymotrypsinogen A (Bos taurus) (UniProt P00766). The experiment in a line: The second order inactivation rate constant was expressed as inhibition of chymotrypsin (ChT).Inhibitor concentrations were 360-570 uM. The gist of the method:
as §2

In data set [8] the target is T2, Neutrophil elastase (Homo sapiens). The experiment in a line: The second order inactivation rate constant was expressed as inhibition of human leukocyte elastase (HLE). Inhibitor concentrations were 0.4-4 uM. The gist of the method: as §2
Data set [9] deals with T3, Chymotrypsin-like elastase family member 2A (Sus scrofa). In words: The second order inactivation rate constant was expressed as inhibition of porcine pancreatic elastase (PPE).Inhibitor concentrations were 2-600 uM. The gist of the method:
as §2

The nature of data set [10]: Half-life for hydrolysis of compound was determined from kinetic constant. It counts as ADME. The gist of the method:
as §1

For data set [11], the target named is T3, Chymotrypsin-like elastase family member 2A (Sus scrofa). In words: Percent activity regained after 17h of incubation with hydroxylamine (Non-preincubated PPE). The gist of the method:
(§3)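 Without preincubation, hydroxylamine was added immediately after inhibition at [I]/PPE 200:1, and activity was read after 17 h. With preincubation, the 1:1 [I]/PPE complex stood 20 h at room temperature in buffer before hydroxylamine was added. Activity read at 1–17 h.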

The target is the same in data set [12]. In words: Percent activity regained after 20h of pre-incubation before addition of hydroxylamine (Preincubated Pancreatic elastase). The gist of the method: as §3
The target in data set [13] is Chymotrypsinogen A (Bos taurus) (UniProt P00766). The experiment in a line: The second order inactivation rate constant was expressed as inhibition of chymotrypsin (ChT).Inhibitor concentrations were 1.7-58 uM;No inhibition. The gist of the method:
as §2

Data set [14] concerns the target T3, Chymotrypsin-like elastase family member 2A (Sus scrofa). In words: The second order inactivation rate constant was expressed as inhibition of porcine pancreatic elastase (PPE).Inhibitor concentrations were 0.04-2.0 uM;No inhibition. As to conditions: in the assay text read “0.04-2.0 mM” for “0.04-2.0 uM”. The gist of the method: as §2
Data set [15] deals with Chymotrypsinogen A (Bos taurus) (UniProt P00766). In words: The second order inactivation rate constant was expressed as inhibition of chymotrypsin (ChT). Inhibitor concentrations were 3.4-70 uM. The gist of the method:
as §2

For data set [16], the target named is T2, Neutrophil elastase (Homo sapiens). In words: Inhibition of human leukocyte elastase(HLE) at 0.7-1.7 uM. The gist of the method: as §2
Data set [17] addresses T3, Chymotrypsin-like elastase family member 2A (Sus scrofa). In words: The second order inactivation rate constant was expressed as inhibition of porcine pancreatic elastase (PPE). Inhibitor concentrations were 34-56 uM. The gist of the method:
as §2

Data set [18] deals with T1, Cathepsin G (Homo sapiens). The experiment in a line: The second order inactivation rate constant was expressed as inhibition of cathepsin G(Cat G).Inhibitor concentrations were 35-710 uM; No inhibition. The gist of the method:
as §2

Data set [19] addresses T3, Chymotrypsin-like elastase family member 2A (Sus scrofa). In words: Percent activity regained after 17h of incubation with hydroxylamine (Non-preincubated Pancreatic elastase). The gist of the method: as §3
Data set [20] addresses T1, Cathepsin G (Homo sapiens). In words: Inhibition of cathepsin G at 35-710 uM. The gist of the method: as §2
In data set [21] the target is T2, Neutrophil elastase (Homo sapiens). The experiment in a line: The second order inactivation rate constant was expressed as inhibition of human leukocyte elastase. The gist of the method: as §2

`Nc1ccc2c(Cl)c(OCCCBr)oc(=O)c2c1`: the half-life in data set [1] is 3.2 h. Moreover, the values for the K obs / 1 in data set [2], in [4] and in data set [6] were 210 M⁻¹ s⁻¹, 4000 M⁻¹ s⁻¹ and 10 M⁻¹ s⁻¹, respectively. In data set [3], this molecule showed a k obs / 1 of 4000 M⁻¹ s⁻¹. The molecule further registered a [I] in data set [5] of 3.4 µM.
With `COc1oc(=O)c2cc(NC(=O)[C@H](Cc3ccccc3)NC(=O)c3cccc(C)c3)ccc2c1Cl`, the results for the k obs / 1 in [7], in data set [8] and in data set [9] were 64 M⁻¹ s⁻¹, 130000 M⁻¹ s⁻¹ and 1600 M⁻¹ s⁻¹, respectively. Moreover, the half-life in data set [10] was above 48 h.
As to `COc1oc(=O)c2cc(NC(=O)[C@H](Cc3ccccc3)NC(=O)c3ccccc3)ccc2c1Cl`, the k obs / 1 in data set [7] amounted to 55 M⁻¹ s⁻¹; in data set [8] it was 180000 M⁻¹ s⁻¹; in data set [9], 530 M⁻¹ s⁻¹. For the same molecule, the Activity regained in data set [11] turned out to be 91%; in data set [12], 31%. The half-life in data set [10] is above 48 h.
As for `O=C(CCC(=O)OCc1ccccc1)Nc1ccc2c(Cl)c(OCCBr)oc(=O)c2c1`, the “K obs / 1” value in [13] and in data set [14] was “inactive” each time. The molecule further had a K obs / 1 in [4] of 3210 M⁻¹ s⁻¹.
Take `CCCOc1oc(=O)c2cc(NC(=O)[C@H](Cc3ccccc3)NS(=O)(=O)c3ccc(C)cc3)ccc2c1Cl`: the figures for the k obs / 1 in data set [15], in data set [16] and in data set [17] were 6100 M⁻¹ s⁻¹, 33000 M⁻¹ s⁻¹ and 520 M⁻¹ s⁻¹, respectively.
Turning to `COc1oc(=O)c2cc(NC(=O)CBr)ccc2c1Cl`, the K obs / 1 is 350 M⁻¹ s⁻¹ in data set [7], 39000 M⁻¹ s⁻¹ in data set [8] and 3500 M⁻¹ s⁻¹ in [9].
For `CCCOc1oc(=O)c2cc(N/C(S)=N/Cc3ccccc3)ccc2c1Cl`, the k obs / 1 in [15] is 120 M⁻¹ s⁻¹; in data set [16], above 130000 M⁻¹ s⁻¹; in data set [17], 79 M⁻¹ s⁻¹.
`COc1oc(=O)c2cc(NC(=O)C(Cc3ccccc3)NC(=O)c3cccc(NC(=O)Nc4ccccc4)c3)ccc2c1Cl` (stereo unspecified): the k obs / 1 is 110 M⁻¹ s⁻¹ in [7], 28000 M⁻¹ s⁻¹ in data set [8] and 54 M⁻¹ s⁻¹ in [9].
As to `CCCOc1oc(=O)c2cc(N/C(S)=N/c3ccccc3)ccc2c1Cl`, the k obs / 1 was 240 M⁻¹ s⁻¹ in data set [15], above 170000 M⁻¹ s⁻¹ in data set [16] and 59 M⁻¹ s⁻¹ in data set [17].
Consider `O=C(CCc1ccccc1)Nc1ccc2c(Cl)c(OCCCBr)oc(=O)c2c1`, for which the “K obs / 1” value in data set [18] is “inactive”.
For the molecule `CCCOc1oc(=O)c2cc(NC(=O)NCC)ccc2c1Cl`, the k obs / 1 was 12000 M⁻¹ s⁻¹ in [15], above 280000 M⁻¹ s⁻¹ in [16] and 220 M⁻¹ s⁻¹ in data set [17].
`COc1oc(=O)c2cc(NC(=O)[C@H](Cc3ccccc3)NC(=O)c3ccc([N+](=O)[O-])cc3)ccc2c1Cl`: the k obs / 1 was 30 M⁻¹ s⁻¹ in [7], 130000 M⁻¹ s⁻¹ in data set [8] and 64 M⁻¹ s⁻¹ in data set [9]. Besides, the results for the Activity regained in [19] and in [12] were 91% and 6%, respectively.
With `COc1oc(=O)c2cc(NC(=O)[C@H](Cc3ccccc3)NC(=O)c3ccc(C)cc3)ccc2c1Cl`, the k obs / 1 in data set [7] stood at 130 M⁻¹ s⁻¹; in data set [8], 170000 M⁻¹ s⁻¹; in [9], 83 M⁻¹ s⁻¹. The figures for the Activity regained in data set [19] and in [12] were 91% and 14%, respectively. Besides, the half-life in data set [10] is above 48 h.
Consider `CCCOc1oc(=O)c2cc(NC(=O)Nc3ccccc3)ccc2c1Cl`, for which the results for the k obs / 1 in data set [15], in [16] and in data set [17] were 5200 M⁻¹ s⁻¹, 140000 M⁻¹ s⁻¹ and 1600 M⁻¹ s⁻¹, respectively.
As to `O=C(Nc1ccccc1)Nc1ccc2c(Cl)c(OCCBr)oc(=O)c2c1`, in data set [18], the “K obs / 1” value was “inactive”. The figures for the K obs / 1 in data set [4] and in data set [6] were 1.2e+06 M⁻¹ s⁻¹ and 36 M⁻¹ s⁻¹, respectively.
In the case of `CC(C)(C)OC(=O)N[C@H](Cc1ccccc1)C(=O)Nc1ccc2c(Cl)c(OCCCBr)oc(=O)c2c1`, in data set [18], the “K obs / 1” value is “inactive”. Further, the K obs / 1 in [4] was determined as 1480 M⁻¹ s⁻¹.
As for `COc1oc(=O)c2cc(NC(=O)[C@H](Cc3c[nH]c4ccccc34)NC(=O)OC(C)(C)C)ccc2c1Cl`, the k obs / 1 in data set [7] stood at 33 M⁻¹ s⁻¹; in data set [8] it was 79000 M⁻¹ s⁻¹; in [9], 5800 M⁻¹ s⁻¹.
Take `CC(C)(C)OC(=O)N[C@@H](Cc1ccccc1)C(=O)Nc1ccc2c(Cl)c(OCCCBr)oc(=O)c2c1`: the “K obs / 1” value in data set [18] is “inactive”. The K obs / 1 in [4] came out at 1320 M⁻¹ s⁻¹.
For the molecule `COc1oc(=O)c2cc(N)ccc2c1Cl`, the half-life in data set [1] is 3.3 h. The molecule further returned a k obs / 1 in data set [3] of 10000 M⁻¹ s⁻¹. In data set [5], this molecule yielded a [I] of 6 µM.
For `COc1oc(=O)c2cc(NC(=O)C(Cc3ccccc3)NC(=O)c3ccc(NC(=O)Nc4ccccc4)cc3)ccc2c1Cl` (stereo unspecified), the k obs / 1 in [7] stood at 10 M⁻¹ s⁻¹; in data set [8], 15000 M⁻¹ s⁻¹; in data set [9] it was 68 M⁻¹ s⁻¹.
`Nc1ccc2c(Cl)c(OCCBr)oc(=O)c2c1` gave a half-life in data set [1] of 2.4 h. Besides, the K obs / 1 was found to be 410 M⁻¹ s⁻¹ in [20], 200000 M⁻¹ s⁻¹ in data set [21] and 1000 M⁻¹ s⁻¹ in data set [6]. Further, the [I] in data set [5] is 0.07 µM.
Regarding `CCOc1oc(=O)c2cc(N)ccc2c1Cl`, the half-life in data set [1] was 3.6 h. The k obs / 1 in data set [3] stood at 9400 M⁻¹ s⁻¹. Also, the [I] in [5] came to 4 µM.

The values above are taken from ChEMBL document CHEMBL1128722, “Mechanism-based isocoumarin inhibitors for human leukocyte elastase. Effect of the 7-amino substituent and 3-alkoxy group in 3-alkoxy-7-amino-4-chloroisocoumarins on inhibitory potency” (J Med Chem, 1995).
